Bioassay records deposited in PubChem by several laboratories.
Rad51 HR inh – Rad51 (human) homologous recombination inhibition; AID 1385; inhibition, % at 10 µM; hRad51 DNA strand exchange, fluorescence dequenching; 0.085% of 200,000 active;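 active = inhibition above 40% at the single screening dose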
Target sequence (Q06609 whole entry, looked up): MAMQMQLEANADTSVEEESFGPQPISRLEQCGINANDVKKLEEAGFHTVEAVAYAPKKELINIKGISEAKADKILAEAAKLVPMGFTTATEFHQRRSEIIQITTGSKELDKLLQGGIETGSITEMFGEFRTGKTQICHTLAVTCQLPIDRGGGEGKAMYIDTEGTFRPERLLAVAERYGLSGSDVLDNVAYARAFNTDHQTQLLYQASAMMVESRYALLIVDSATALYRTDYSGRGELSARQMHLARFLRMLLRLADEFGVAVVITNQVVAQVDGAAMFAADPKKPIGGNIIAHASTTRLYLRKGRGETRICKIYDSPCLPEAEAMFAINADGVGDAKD
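Material: hRad51 filaments on single-stranded DNA; Reagent: Donor/quencher-labelled 47-bp dsDNA substrate; Compound: 10 µM final, single point; Schedule: 37 °C 15-min filament assembly, 30-min compound preincubation, 15-min exchange; Technique: FRET fluorescence, excitation 485 nm, emission 520 nm; Benchmarks: control wells and blank wells on each plate.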
APP 5'UTR act – activates APP 5'UTR luciferase reporter; SH-SY5Y APP 5'UTR luciferase reporter, luminescence; zero percent = DMSO vehicle wells; 1% of 190,000 active; activation, % at 2 µM;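 active = activation above a set limit, based on mean plus 3 SD of controls, cut at about 140% in these data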
STAT1 act – increases IFN-gamma driven STAT1 reporter signal. 2.6% of 200,000 active. AID 932. NIH 3T3 STAT1-luciferase reporter, luminescence; 100% = IFN-gamma alone, no compound. activation (% of control), % at 5.5 µM;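 active = activation above the screen-wide mean activation plus 3 SD, cut at about 130% in these data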
NF-kB expr up – NF-kB expression increase, human neuronal cells; NF-kB reporter expression; hits give high values; fold change at 12.5 µM; 1.6% of 190,000 active; AID 1239; in the data active = fold change above about 3.3
FLuc stim CS – affects firefly luciferase, flagging false hits in luciferase stimulation screens; P08659; ATPlite luciferase biochemical, luminescence, 10 min; 0 = ATP-free wells, 1 = DMSO control; 200,000 tested, under 10 active; activation factor at 10 µM;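 active = luciferase activation factor, scaled between plate controls, of at least 2 with compound at 10 µM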
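test system = cell-free luciferase reagent | medium = PBS as buffer for the ATP substrate | dosing = test compounds dosed from 2 mM stocks in 100% DMSO | incubation = 10 min at ambient temperature | detection = luminescence measurement of luciferase light output | benchmarks = low control with PBS replacing ATP, high control enzyme plus ATP without compound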
FLuc inhib CS – counter-screen for luciferase assay inhibitors: firefly luciferase inhibition; P08659; ATPLite firefly luciferase biochemical luminescence, 10 min; inhibition, % at 10 µM; 1.5% of 200,000 active; AID 1006;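 active = inhibition above about 50% when tested at 10 µM, limit read from the data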
Of the large screens only hits and unclear results are named; the others gave an inactive call. The list is not random: actives were taken first. Their share in the collection is about 3.9%.

CCCCOc1ccc(-c2[nH]ncc2C=O)cc1	STAT1 act 135
COc1ccc(C(=O)Nc2cc(C)on2)cc1S(=O)(=O)N1CC(c2ccccc2)CC1=O (stereo not drawn)	none
Cc1cc(NC(=O)CN2C(=O)NC(C)(c3ccc(Cl)cc3)C2=O)no1 (stereo not drawn)	none
CCOC(=O)c1[nH]c2ccc(OC)cc2c1NC(C)=O	none
Cc1nc2c(-c3ccc(F)cc3)cnn2c2c1CCC2	STAT1 act 130.3
Cc1ccc(OCCSc2nc(N)cc(N)n2)cc1	STAT1 act 137.5
COc1cc(/C=N\n2nnnc2N)ccc1OCc1ccc(F)cc1	none
CC(C(=O)Nc1ccccc1-c1ccccc1)N(C)Cc1nc2ccccc2c(=O)[nH]1 (stereo not drawn)	none
S=c1[nH]nc(-c2cc(-c3ccccc3)n[nH]2)n1/N=C/c1ccc(Br)s1	none (no result: APP 5'UTR act, STAT1 act, NF-kB expr up, FLuc stim CS, FLuc inhib CS)
CN(C)c1nc(C=C(C#N)C#N)c(Cl)n1-c1ccc(F)cc1	none
COC(=O)c1ccccc1NC(=O)Nc1cc(C)ccn1	none
CCOc1ccc2nc(NC(=O)CSc3nnc(-c4ccncc4)n3CC3CCCO3)sc2c1 (stereo not drawn)	FLuc inhib CS 67.6 (no result: APP 5'UTR act, STAT1 act, NF-kB expr up)
COC(=O)c1c(NC(=O)CN2C(=O)NC3(CCc4ccccc4C3)C2=O)sc2c1CCCCC2 (stereo not drawn)	none (no result: Rad51 HR inh)
CCn1c(/C=C\c2ccccc2C)nc2ccccc2c1=O	none
Cc1cc(C)c2nc3sc(C(=O)N4CCOCC4)c(N)c3cc2c1	none (no result: APP 5'UTR act, STAT1 act, NF-kB expr up, FLuc stim CS, FLuc inhib CS)
c1ccc(CNc2ncnc3c2oc2ccccc23)nc1	STAT1 act 132
Cc1cccc(NC(=S)NC(=O)c2ccc(Br)o2)c1C	none
Clc1ccc(OCc2nnc(-c3ccccc3Br)o2)c(Cl)c1	NF-kB expr up 4.05
CC(=O)c1ccc(NC(=O)c2noc3c2CCC3)cc1	APP 5'UTR act 138.3, NF-kB expr up 4.85
CCC(Sc1nc(N)cc(=O)[nH]1)C(=O)Nc1cc(C)on1 (stereo not drawn)	none
Cc1cc(NC(=O)c2ccccc2[N+](=O)[O-])ccc1Br	STAT1 act 137.9
CCN1/C(=C/c2ccc3cccc(C)c3[n+]2CC)Sc2ccccc21	NF-kB expr up 5
O=C(/C=C/c1ccco1)c1ccc(O)cc1	NF-kB expr up 3.32
O=C(Nc1nccs1)c1ccc(-c2ccc(F)cc2)o1	APP 5'UTR act 157, STAT1 act 129, FLuc inhib CS 78
O=C(O)c1cccc(COc2ccccc2Cl)c1	NF-kB expr up 14.5, FLuc inhib CS 63.0 (no result: APP 5'UTR act, STAT1 act)
Cc1ccc(CN2CCN(/N=C\C=C\c3ccccc3)CC2)cc1	none
CCc1nc2ccccc2n1CC1CC1(Cl)Cl (stereo not drawn)	none
Clc1ccc(-c2nc3ccncc3[nH]2)cc1	STAT1 act 141, FLuc inhib CS 73
N#CCC(=O)Nc1ccc(C(F)(F)F)cc1N1CCOCC1	none
Cc1[nH]n(-c2cccc(Cl)c2)c(=O)c1C=NCc1ccco1	APP 5'UTR act 145, NF-kB expr up 6.7, FLuc inhib CS 65
Cc1cc(C)c2c(N)c(C(=O)Nc3ncc(C)s3)sc2n1	FLuc inhib CS 98
COc1ccc(-c2cc3ncc(C(C)=O)c(C)n3n2)cc1	APP 5'UTR act 141, STAT1 act 135
O=C(NCc1cccnc1)C(=O)Nc1nc2ccccc2s1	STAT1 act 138.9
Cn1c(NCc2c[nH]c3ccccc23)nc2ccccc21	STAT1 act 139, NF-kB expr up 3.3
CCOc1cccc(C(=O)Nc2nnc(-c3ccco3)s2)c1	NF-kB expr up 3.3
O=c1sc(N2CCN(c3ccc(F)cc3)CC2)nc2ccsc12	none
CCN(CC)c1ccc(C(=O)NN)cc1	none
O=c1c2ccccc2nc2ccc(NCc3cccs3)nn12	NF-kB expr up 3.42, FLuc inhib CS 59.1
O=C(NCc1ccccc1)c1noc2c1CCCCC2	STAT1 act 130.1
O=c1c2ccc([N+](=O)[O-])cc2ncn1CCOc1ccccc1	none
O=C(NC12CC3CC(CC(C3)C1)C2)c1ccc(-c2ccc(Br)cc2)o1	STAT1 act 143.5
Cc1ccc(C(=O)Nc2ccc(Cl)cc2C)c(Cl)c1	FLuc inhib CS 76
COc1ccc(-c2ccnc(-c3ccc(O)cc3)n2)cc1	none
CCOC(=O)c1nn(-c2ccc(Cl)cc2)cc1O	none (no result: APP 5'UTR act, STAT1 act, NF-kB expr up, FLuc stim CS, FLuc inhib CS)
CN(C)c1cccc(C(=O)N/N=C/c2ccccc2F)c1	APP 5'UTR act 138.6, NF-kB expr up 5.02, FLuc inhib CS 95.1
Oc1ccc(Cl)cc1-c1cc(-c2ccccc2)n[nH]1	none
Cc1ccc(N/C(N)=N/c2nc(C)cc(N3CCCCC3)n2)c(C)c1	none
COc1ccc(-c2cc(-c3ccccc3O)[nH]n2)cc1	APP 5'UTR act 192, NF-kB expr up 7.1
COc1ccc2c(c1)CCc1sc(NC(=O)c3ccco3)nc1-2	none
COc1cccc(-c2nc(N)nc(SC)c2C#N)c1	none (no result: APP 5'UTR act, STAT1 act, NF-kB expr up, FLuc stim CS, FLuc inhib CS)
Cc1cc(C)c(C)c(S(=O)(=O)NC(C)C(=O)O)c1C (stereo not drawn)	none (no result: APP 5'UTR act, STAT1 act, NF-kB expr up, FLuc stim CS, FLuc inhib CS)
Cc1cccc(Nc2nnc(SCC(=O)Nc3ccc(C(=O)O)cc3)s2)c1	FLuc inhib CS 68
COc1ccc(NC(=O)c2cc3ccccc3o2)cc1	APP 5'UTR act 138, STAT1 act 146, NF-kB expr up 5.3, FLuc inhib CS 53
Cc1cccc(Nc2nnc(SCC(=O)Nc3ccccc3[N+](=O)[O-])s2)c1	none
Cc1ccc(C(=O)NCCNS(C)(=O)=O)cc1	none
N=C1SCC(=O)N1c1nc(-c2ccccc2)cs1	STAT1 act 149.6
COc1ccc2nc(NC(=S)NC(=O)c3ccco3)sc2c1	APP 5'UTR act 161, STAT1 act 146, FLuc inhib CS 76
CCc1c(C)nc(SCC(=O)c2cccs2)c(C#N)c1C	STAT1 act 136.4
C=CCc1cccc(C=Nc2cccn3cc(-c4ccccc4)nc23)c1O	STAT1 act 131.5
O=C(CN1C(=O)S/C(=C\C=C\c2ccccc2)C1=O)Nc1cccc(O)c1	STAT1 act 130.1, NF-kB expr up 3.41
O=C(Nc1scc(-c2ccc(F)cc2)c1C(=O)O)c1ccco1	none
O=C(Nc1cc(F)c(Br)cc1F)c1ccc(Cl)cc1	none (no result: APP 5'UTR act, STAT1 act, NF-kB expr up, FLuc stim CS, FLuc inhib CS)
O=c1c(-c2nc3ccccc3s2)cccn1Cc1ccc(Cl)c(Cl)c1	NF-kB expr up 3.48
COc1ccccc1-c1cc(C(=O)NCCc2ccccc2)no1	NF-kB expr up 3.75
O=C(/C=C/c1ccco1)Nc1nnc(-c2ccco2)s1	none
O=c1oc2ccccc2nc1/C=C(\O)c1ccccc1	none (no result: APP 5'UTR act, STAT1 act, NF-kB expr up, FLuc stim CS, FLuc inhib CS)
CSc1nc2ccc(NC(=O)c3ccc(=O)n(C)n3)cc2s1	none
O=C(Nc1nccs1)c1ccc(-c2ccc(Cl)cc2)o1	STAT1 act 138, NF-kB expr up 6.1, FLuc inhib CS 85
Cc1cccc(OCCn2c(=O)sc3ccccc32)c1	STAT1 act 135.6
